The RNAGym collection of RNA variant scans (doi:10.1002/anie.201605470)

B1: Osa-1-4 twister ribozyme (parent)
chain: CCGCCUAACACUGCCAAUGCCGGUCCCAAGCCCGGAUAAAAGUGGAGGGGGCGG

Variants of: B1
Experiment: self-cleavage, relative activity (ratio to wild type); higher = more cleavage; co-transcriptional
In short: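 For each read, cleavage status was taken from whether upstream sequence was present. The reads came from an Oryza sativa twister ribozyme of 54 nucleotides, whose DNA template was synthesised with 97 % wild-type base and 1 % of each other base at the 48 positions downstream of the cleavage site. The template was transcribed in vitro at 37 °C for 2 h with co-transcriptional self-cleavage, and the RNA was reverse-transcribed using a template-switching oligonucleotide, PCR-amplified and deep-sequenced. Relative activity is the fraction cleaved normalised to wild type.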
A38C G49A gave a self-cleavage of 0.1. In the case of A38C G49U, the self-cleavage is reported as 0.1. Work on A38C G49C yielded a self-cleavage of 0.06. A38G gave a self-cleavage of 1.01. A38G C52A gave a self-cleavage of 1.02. With A38G C52U the self-cleavage was 0.95. A38G C52G showed a self-cleavage of 0.96. Variant A38C U18A has a self-cleavage of 0.98. A38C U18G gave a self-cleavage of 0.81. In the case of A38C U18C, the self-cleavage is reported as 0.99. With A38C C27U the self-cleavage was 0.18. With A38C C27A the self-cleavage was 0.18. A38C C27G showed a self-cleavage of 0.06. Work on A38C G50A yielded a self-cleavage of 0.75. With A38C G50C the self-cleavage was 1.01. Variant A38C G50U has a self-cleavage of 1.04. Variant A38G A8C has a self-cleavage of 0.07. For A38G A8U, the self-cleavage was 0.27. Variant A38G A8G has a self-cleavage of 0.55. In the case of A38C C9A, the self-cleavage is reported as 0.37. A38C C9U showed a self-cleavage of 0.78. Work on A38C C9G yielded a self-cleavage of 0.83. Variant A38C G22U has a self-cleavage of 0.87. A38C G22A showed a self-cleavage of 1.04. Work on A38C G22C yielded a self-cleavage of 0.09. For A38G G19A, the self-cleavage was 0.46. Work on A38C G48C yielded a self-cleavage of 0.08. With A38C G48A the self-cleavage was 0.09. For A38C G48U, the self-cleavage was 0.07. With A38C G34U the self-cleavage was 0.67. For A38C G34C, the self-cleavage was 0.38. In the case of A38C G34A, the self-cleavage is reported as 0.85. For A38C C26G, the self-cleavage was 0.08. In the case of A38C C26A, the self-cleavage is reported as 0.07. Variant A38C C26U has a self-cleavage of 0.94. In the case of A38C G47U, the self-cleavage is reported as 0.22. With A38C G47A the self-cleavage was 0.19. A38C G47C gave a self-cleavage of 0.08. In the case of A38C C21G, the self-cleavage is reported as 0.07. For A38C C21A, the self-cleavage was 0.27. Work on A38C C21U yielded a self-cleavage of 0.92. For A38G C33A, the self-cleavage was 0.11. A38G C33G gave a self-cleavage of 0.07. With A38G C33U the self-cleavage was 0.78. In the case of A38C C15U, the self-cleavage is reported as 0.57. For A38C C15G, the self-cleavage was 0.11. With A38C C15A the self-cleavage was 0.31. With A38G C11U the self-cleavage was 0.94. With A38G C11G the self-cleavage was 0.68. With A38G C11A the self-cleavage was 0.8. With A38C C31U the self-cleavage was 0.89. Variant A38C C31A has a self-cleavage of 0.04. A38C C31G showed a self-cleavage of 0.09. For A38C U43C, the self-cleavage was 0.38. Work on A38C U43G yielded a self-cleavage of 0.34. For A38C U43A, the self-cleavage was 0.88. With A38C G51U the self-cleavage was 0.37. With A38C G51A the self-cleavage was 0.69. Variant A38C G51C has a self-cleavage of 0.09. With A38G A39G the self-cleavage was 0.4. A38G A39C showed a self-cleavage of 0.97. Variant A38G A39U has a self-cleavage of 0.98. With A38C C25U the self-cleavage was 0.88. In the case of A38C C25G, the self-cleavage is reported as 0.06. With A38C C25A the self-cleavage was 0.07. In the case of A38C G53U, the self-cleavage is reported as 0.24. With A38C G53C the self-cleavage was 0.08. A38C G53A showed a self-cleavage of 0.84. A38G C15U showed a self-cleavage of 0.47. A38G C15G showed a self-cleavage of 0.35. Work on A38G C15A yielded a self-cleavage of 0.33. For A38C U37A, the self-cleavage was 1.05. A38C U37C gave a self-cleavage of 1. Work on A38C U37G yielded a self-cleavage of 0.99. In the case of A38C G54A, the self-cleavage is reported as 0.96. In the case of A38C G54C, the self-cleavage is reported as 0.93. Work on A38C G54U yielded a self-cleavage of 0.94. A38C G44C showed a self-cleavage of 0.97. Variant A38C G44A has a self-cleavage of 0.99. For A38C G44U, the self-cleavage was 0.93. For A38G C9U, the self-cleavage was 0.7. Variant A38G C9A has a self-cleavage of 0.45. Work on A38G C9G yielded a self-cleavage of 0.88. With A38C G13C the self-cleavage was 0.03. Work on A38C G13U yielded a self-cleavage of 0.03. A38C G13A showed a self-cleavage of 0.07. For A38G A7G, the self-cleavage was 0.31. In the case of A38G A7U, the self-cleavage is reported as 0.08. Variant A38G A7C has a self-cleavage of 0.06. With A38G C26G the self-cleavage was 0.14. With A38G C26A the self-cleavage was 0.06. Work on A38G C26U yielded a self-cleavage of 0.85. With A38C C32A the self-cleavage was 0.09. For A38C C32U, the self-cleavage was 0.13. For A38C C32G, the self-cleavage was 0.09. Work on A38C C52G yielded a self-cleavage of 1.03. A38C C52U showed a self-cleavage of 1.03. Variant A38C C52A has a self-cleavage of 1. Work on A38C C14U yielded a self-cleavage of 0.4. For A38C C14G, the self-cleavage was 0.08. A38C C14A gave a self-cleavage of 0.09. A38G C31U gave a self-cleavage of 0.73. For A38G C31A, the self-cleavage was 0.03. For A38G C31G, the self-cleavage was 0.13. A38C G35A showed a self-cleavage of 0.84. Variant A38C G35C has a self-cleavage of 0.36. In the case of A38C G35U, the self-cleavage is reported as 0.86. In the case of A38C C11A, the self-cleavage is reported as 0.74. A38C C11G showed a self-cleavage of 0.5. With A38C C11U the self-cleavage was 0.92. Variant A38C G30A has a self-cleavage of 0.05. Work on A38C G30C yielded a self-cleavage of 0.05. A38C G30U gave a self-cleavage of 0.03. Work on A38G A46U yielded a self-cleavage of 0.07. In the case of A38G A46G, the self-cleavage is reported as 0.08. With A38G A46C the self-cleavage was 0.08. For A38C U12A, the self-cleavage was 0.92. With A38C U12G the self-cleavage was 0.29. With A38C U12C the self-cleavage was 0.38. Variant A38G C21U has a self-cleavage of 1.01. A38G C21A gave a self-cleavage of 0.78. Work on A38G C21G yielded a self-cleavage of 0.08. In the case of A38G C20U, the self-cleavage is reported as 0.98. With A38G C20A the self-cleavage was 0.9. For A38G C20G, the self-cleavage was 0.19. With A38G C25G the self-cleavage was 0.11. With A38G C25U the self-cleavage was 0.78. For A38G C25A, the self-cleavage was 0.09. In the case of A38G C27U, the self-cleavage is reported as 0.18. Variant A38G C27G has a self-cleavage of 0.09. A38G C27A showed a self-cleavage of 0.16. A38C C20U showed a self-cleavage of 0.95. Work on A38C C20A yielded a self-cleavage of 0.86. A38C C20G gave a self-cleavage of 0.09. With A38G C32A the self-cleavage was 0.09. With A38G C32G the self-cleavage was 0.18. Work on A38G C32U yielded a self-cleavage of 0.12. A38C G45C gave a self-cleavage of 0.05. A38C G45U gave a self-cleavage of 0.1. A38C G45A showed a self-cleavage of 0.32. A38C G19A gave a self-cleavage of 0.64. With A38C G19U the self-cleavage was 0.33. For A38C G19C, the self-cleavage was 0.07. For A38C G23U, the self-cleavage was 0.07. In the case of A38C G23A, the self-cleavage is reported as 0.1. In the case of A38C G23C, the self-cleavage is reported as 0.04. A38C C33G showed a self-cleavage of 0.05. In the case of A38C C33A, the self-cleavage is reported as 0.1. Variant A38C C33U has a self-cleavage of 0.79. For A38C G42U, the self-cleavage was 0.07. A38C G42A gave a self-cleavage of 0.35. With A38C G42C the self-cleavage was 0.12. A38G A41G gave a self-cleavage of 0.75. Variant A38G A41C has a self-cleavage of 0.98. Variant A38G A41U has a self-cleavage of 1.01. Variant A38G G13A has a self-cleavage of 0.12. Variant A38G G13U has a self-cleavage of 0.03. A38G G13C gave a self-cleavage of 0.03. With A38G A40G the self-cleavage was 0.6. With A38G A40U the self-cleavage was 0.32. A38G A40C gave a self-cleavage of 0.07. Variant A38C U24G has a self-cleavage of 0.04. With A38C U24C the self-cleavage was 0.26. Variant A38C U24A has a self-cleavage of 0.16. For A38G C14A, the self-cleavage was 0.07. In the case of A38G C14G, the self-cleavage is reported as 0.13. A38G C14U showed a self-cleavage of 0.13.
